# A number with no mark means an inactive call.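 How the source made its calls: active means viability at or below 30% in both replicate assays; inconclusive means viability at or below 30% in just one of the two assays; inactive means the rest.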
# Assay: HUVEC growth inhibition – cell-based, human, primary screen (AID 575);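 further: 100% = median of untreated cell wells with 0.1% DMSO on each plate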
# Details: HUVEC proliferation, CellTiter-Glo luminescence, 72 h; at 10 µM; stronger effect = lower value
# Summary of the method: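 material = primary HUVEC, no more than 12 passages | input = 1250 cells per well | controls = vehicle and MePR control wells | measured by = CTG luminescence | times = 72 h compound incubation | format = collagen-coated 384-well format | read-out = % viability vs DMSO wells | doses = single 10 µM dose, 0.1% DMSO, from 5x medium stock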
row,Structure (SMILES),viability [%]
1,O=C(CS(=O)(=O)c1cn(Cc2ccc(Cl)cc2)c2ccccc12)N1CCCC1,88.2
2,O=c1c2cc(N3CCOCC3)ccc2[nH]c(=S)n1CCCN1CCCC1,86
3,CCOC(=O)c1[nH]c(C)c(C(=O)Nc2ccc(C)c(Cl)c2)c1C,61.4
4,CSc1nnc(-c2nnc(SC)n2-c2ccccc2)n1-c1ccccc1,89.8
5,COc1ccc(C(=O)NCc2ccccc2OC)cc1,93.8
6,CCOC(=O)c1[nH]c(C)c(C(=O)N2CCN(C(=O)c3ccco3)CC2)c1C,98.4
7,O=C(O)c1oc2ccccc2c1-n1cccc1,102
8,Cc1nn(-c2ccc(F)cc2)c(C)c1NS(=O)(=O)c1ccc(Cl)cc1,90.9
9,O=C(CSc1nnc(-c2ccccc2)c(-c2ccccc2)n1)N1CCOCC1,101
10,O=C(NCCCNC(=O)c1ccccn1)c1ccccn1,79.6
11,Cn1c(=O)c2[nH]c(NCC3CCCO3)nc2n(-c2ccccc2)c1=O (stereo unspecified),116
12,CCOC(=O)c1c(C)[nH]c(C=Nc2ccccc2)c1O,106
13,COc1ccc(-n2c(SCc3ccc(C#N)cc3)nnc2-c2ccccn2)cc1,120
14,O=C(O)c1ccc2c(c1)N(Cc1ccccc1F)C(=O)c1ccccc1S2=O (stereo unspecified),92.8
15,Cc1onc(-c2ccccc2Cl)c1C(=O)Nc1cccc(-c2cn3cccnc3n2)c1,71.4
16,COc1cc(OC)cc(C(=O)NCCN2CCOCC2)c1,98.3
